Assay results taken from ChEMBL document CHEMBL1649392, “Synthesis of substituted 3-amino-N-phenyl-1H-indazole-1-carboxamides endowed with antiproliferative activity” (Eur J Med Chem, 2011).

Columns and labels:
Assay type in all cases: functional
A549 = experiment: Antiproliferative activity against human A549 cells after 48 hrs by sulforhodamine B assay; settings: A549, 48 h; for CC50: read-out: LC50 (the source's name)
How it was run: (§1)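 NCI 60-cell-line panel covering nine cancer types (leukemia, non-small cell lung, colon, CNS, melanoma, ovarian, renal, prostate, breast). Compounds were first tested at a single dose, then in a five-dose screen (series starting 0.01, 0.1 …) if they met NCI threshold criteria. Reported per line: GI50 (molar concentration inhibiting 50% net growth), TGI (total growth inhibition) and LC50 (50% net cell death).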

SF-539 = experiment: Antiproliferative activity against human SF539 cells after 48 hrs by sulforhodamine B assay; settings: SF-539, 48 h; for CC50: read-out: LC50 (the source's name); how it was run: as §1
UACC-62 = experiment: Antiproliferative activity against human UACC62 cells after 48 hrs by sulforhodamine B assay; settings: UACC-62, 48 h; for CC50: read-out: LC50 (the source's name)
How it was run: (§2)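 NCI 60-cell-line panel screen: single dose 10 µM first, then 5-dose testing (0.01, 0.1, … molar series). For each line, GI50 is the molar concentration giving 50% inhibition of net cell growth, TGI gives total inhibition of net growth, and LC50 gives 50% net cell death. Method follows the NCI DTP protocol.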

HCC 2998 = experiment: Antiproliferative activity against human HCC2998 cells after 48 hrs by sulforhodamine B assay; settings: HCC 2998, 48 h; for CC50: read-out: LC50 (the source's name); how it was run: as §1
786-0 = experiment: Antiproliferative activity against human 786-0 cells after 48 hrs by sulforhodamine B assay; settings: 786-0, 48 h; for CC50: read-out: LC50 (the source's name); how it was run: as §1
OVCAR-3 = experiment: Antiproliferative activity against human OVCAR3 cells after 48 hrs by sulforhodamine B assay; settings: OVCAR-3, 48 h; for CC50: read-out: LC50 (the source's name); how it was run: as §1
T47D = experiment: Antiproliferative activity against human T47D cells after 48 hrs by sulforhodamine B assay; how it was run: as §2
COLO 205 = experiment: Antiproliferative activity against human COLO205 cells after 48 hrs by sulforhodamine B assay; settings: COLO 205, 48 h; how it was run: as §1
K562 = experiment: Antiproliferative activity against human K562 cells after 48 hrs by sulforhodamine B assay; settings: K562, 48 h; how it was run: as §1
KM12 = experiment: Antiproliferative activity against human KM12 cells after 48 hrs by sulforhodamine B assay; settings: KM12, 48 h; for CC50: read-out: LC50 (the source's name); how it was run: as §1
TK-10 = experiment: Antiproliferative activity against human TK10 cells after 48 hrs by sulforhodamine B assay; settings: TK-10, 48 h; for CC50: read-out: LC50 (the source's name); how it was run: as §2
M14 = experiment: Antiproliferative activity against human M14 cells after 48 hrs by sulforhodamine B assay; settings: M14, 48 h; for CC50: read-out: LC50 (the source's name); how it was run: as §1
U-251 = experiment: Antiproliferative activity against human U251 cells after 48 hrs by sulforhodamine B assay; settings: U-251, 48 h; how it was run: as §2
RXF 393 = experiment: Antiproliferative activity against human RXF393 cells after 48 hrs by sulforhodamine B assay; settings: RXF 393, 48 h; for CC50: read-out: LC50 (the source's name); how it was run: as §1
BT-549 = experiment: Antiproliferative activity against human BT549 cells after 48 hrs by sulforhodamine B assay; settings: BT-549, 48 h; for CC50: read-out: LC50 (the source's name); how it was run: as §1
MOLT-4 = experiment: Antiproliferative activity against human MOLT4 cells after 48 hrs by sulforhodamine B assay; settings: MOLT-4, 48 h; for CC50: read-out: LC50 (the source's name); how it was run: as §1
UACC-257 = experiment: Antiproliferative activity against human UACC257 cells after 48 hrs by sulforhodamine B assay; settings: UACC-257, 48 h; for CC50: read-out: LC50 (the source's name); how it was run: as §2
HOP-62 = experiment: Antiproliferative activity against human HOP62 cells after 48 hrs by sulforhodamine B assay; settings: HOP-62, 48 h; how it was run: as §1
EKVX = experiment: Antiproliferative activity against human EKVX cells after 48 hrs by sulforhodamine B assay; settings: for CC50: read-out: LC50 (the source's name); how it was run: as §1
MDA-MB-435 = experiment: Antiproliferative activity against human MDA-MB-435 cells after 48 hrs by sulforhodamine B assay; settings: MDA-MB-435, 48 h; how it was run: as §1
SK-MEL-5 = experiment: Antiproliferative activity against human SK-MEL-5 cells after 48 hrs by sulforhodamine B assay; settings: SK-MEL-5, 48 h; how it was run: as §1
NCI/ADR-RES = experiment: Antiproliferative activity against human NCI/ADR-RES cells after 48 hrs by sulforhodamine B assay; how it was run: as §1
CCRF-CEM = experiment: Antiproliferative activity against human CCRF-CEM cells after 48 hrs by sulforhodamine B assay; how it was run: as §1
LOX IMVI = experiment: Antiproliferative activity against human LOXIMVI cells after 48 hrs by sulforhodamine B assay; how it was run: as §1
MCF7 = experiment: Antiproliferative activity against human MCF7 cells after 48 hrs by sulforhodamine B assay; settings: MCF7, 48 h; how it was run: as §1
HL-60(TB) = experiment: Antiproliferative activity against human HL-60(TB) cells after 48 hrs by sulforhodamine B assay; settings: HL-60, 48 h
How it was run: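 Tested by the National Cancer Institute in its full tumour cell panel covering nine cancer types, including leukemia. Compounds were first screened at a single dose. Those passing the preset inhibition threshold then went to a 5-dose screen. GI50 is the molar concentration giving 50% inhibition of net cell growth; TGI and LC50 were also derived.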

HT-29 = experiment: Antiproliferative activity against human HT-29 cells after 48 hrs by sulforhodamine B assay; settings: HT-29, 48 h; how it was run: as §1
[1] = read-out: LC50 (the source's name)

Nc1nn(C(=O)Nc2ccc(Cc3ccccc3)cc2)c2ccccc12
TGI (A549): 48.6 µM | CC50 (A549): > 100 µM | CC50 (SF-539): > 100 µM | TGI (UACC-62): > 100 µM | CC50 (UACC-62): > 100 µM | TGI (HCC 2998): 35.9 µM | CC50 (HCC 2998): > 100 µM | TGI (786-0): 26.2 µM | CC50 (786-0): 92.7 µM | TGI (OVCAR-3): 63.1 µM | CC50 (OVCAR-3): > 100 µM | LC50 (concentration giving 50% net cell death) (T47D): > 100 µM | TGI (T47D): > 100 µM | LC50 (concentration causing 50% net cell death) (COLO 205): > 100 µM | TGI (COLO 205): 37.7 µM | GI50 (K562): 1.2 µM | LC50 (concentration causing 50% net cell death) (K562): > 100 µM | TGI (KM12): > 100 µM | CC50 (KM12): > 100 µM | TGI (TK-10): > 100 µM | CC50 (TK-10): > 100 µM | TGI (M14): > 100 µM | CC50 (M14): > 100 µM | LC50 (concentration giving 50% net cell death) (U-251): 65.9 µM | TGI (U-251): 30.2 µM | TGI (RXF 393): 58.2 µM | CC50 (RXF 393): > 100 µM | TGI (BT-549): 39.6 µM | CC50 (BT-549): > 100 µM | CC50 (MOLT-4): > 100 µM | GI50 (UACC-257): 10 µM | TGI (UACC-257): 50.9 µM | CC50 (UACC-257): > 100 µM | LC50 (concentration causing 50% net cell death) (HOP-62): > 100 µM | TGI (HOP-62): 46.5 µM | TGI (EKVX): 92 µM | CC50 (EKVX): > 100 µM

Nc1ccc2c(c1)c(N)nn2C(=O)Nc1ccc(Cc2ccccc2)cc1
GI50 (MDA-MB-435): 7.36 µM | TGI (MDA-MB-435): 23.8 µM | CC50 (MDA-MB-435; [1]): 65.5 µM | GI50 (SK-MEL-5): 6.52 µM | TGI (SK-MEL-5): 19.8 µM | CC50 (SK-MEL-5; [1]): 46.4 µM | GI50 (A549): 6.58 µM | TGI (A549): 57.1 µM | CC50 (A549): > 100 µM | GI50 (NCI/ADR-RES): 17.4 µM | TGI (NCI/ADR-RES): 75.1 µM | CC50 (NCI/ADR-RES; [1]): > 100 µM | GI50 (SF-539): 8.7 µM | TGI (SF-539): 22.1 µM | CC50 (SF-539): 51.8 µM | GI50 (CCRF-CEM): 2.07 µM | LC50 (concentration causing 50% net cell death) (CCRF-CEM): > 100 µM | TGI (CCRF-CEM): 18.8 µM | GI50 (UACC-62): 2.9 µM | TGI (UACC-62): 12.6 µM | CC50 (UACC-62): 39.3 µM | GI50 (LOX IMVI): 3.38 µM | LC50 (concentration causing 50% net cell death) (LOX IMVI): 46.7 µM | TGI (LOX IMVI): 16 µM | GI50 (HCC 2998): 4.17 µM | TGI (HCC 2998): 14.8 µM | CC50 (HCC 2998): 40.9 µM | GI50 (MCF7): 6.92 µM | TGI (MCF7): 26.5 µM | CC50 (MCF7; [1]): 85.4 µM | GI50 (786-0): 12.4 µM | TGI (786-0): 25.9 µM | CC50 (786-0): 54.3 µM | GI50 (OVCAR-3): 12.1 µM | TGI (OVCAR-3): 28.3 µM | CC50 (OVCAR-3): 66.7 µM | GI50 (T47D): 5.8 µM | LC50 (concentration giving 50% net cell death) (T47D): 66 µM | TGI (T47D): 22.8 µM | GI50 (COLO 205): 13.1 µM | LC50 (concentration causing 50% net cell death) (COLO 205): 53.9 µM | TGI (COLO 205): 26.5 µM | GI50 (K562): 2.24 µM | LC50 (concentration causing 50% net cell death) (K562): > 100 µM | TGI (K562): 11.4 µM | GI50 (KM12): 3.34 µM | TGI (KM12): 15.1 µM | CC50 (KM12): 41.3 µM | GI50 (TK-10): 19.4 µM | TGI (TK-10): 46 µM | CC50 (TK-10): > 100 µM | GI50 (M14): 4.59 µM | TGI (M14): 17.8 µM | CC50 (M14): 51.9 µM | GI50 (U-251): 6.53 µM | LC50 (concentration giving 50% net cell death) (U-251): 52 µM | TGI (U-251): 20.9 µM | GI50 (RXF 393): 21.4 µM | TGI (RXF 393): 43.9 µM | CC50 (RXF 393): 90.1 µM | GI50 (HL-60(TB)): 3.46 µM | TGI (HL-60(TB)): 17.2 µM | CC50 (HL-60(TB); [1]): 72.2 µM | GI50 (BT-549): 14.6 µM | TGI (BT-549): 33.5 µM | CC50 (BT-549): 76.7 µM | GI50 (MOLT-4): 4.48 µM | TGI (MOLT-4): 24.3 µM | CC50 (MOLT-4): > 100 µM | GI50 (UACC-257): 14.5 µM | TGI (UACC-257): 29.7 µM | CC50 (UACC-257): 60.8 µM | GI50 (HT-29): 4.51 µM | LC50 (concentration giving 50% net cell death) (HT-29): 46 µM | TGI (HT-29): 17.2 µM | GI50 (HOP-62): 11.2 µM | LC50 (concentration causing 50% net cell death) (HOP-62): 65.3 µM | TGI (HOP-62): 27 µM | GI50 (EKVX): 14 µM | TGI (EKVX): 36.7 µM | CC50 (EKVX): 96.1 µM
